Assay [1] concerns MV4-11. The experiment in a line: Cytotoxicity against human MV4-11 cells after 72 hrs by plate reader analysis. Format: functional, cell-based. To be noted: MV4-11, 72 h.
For assay [2], the system named is BaF3. As to the kind of experiment: Cytotoxicity against mouse BA/F3 cells transfected with FLT3-ITD at 1 uM after 24 hrs by plate reader analysis. It is filed as functional, cell-based.
The subject of assay [3] is KG-1. The experiment in a line: Cytotoxicity against human KG1 cells after 72 hrs by plate reader analysis. It is filed as functional, cell-based. The settings on record: KG-1, 72 h.
Assay [4] has as its target Proto-oncogene tyrosine-protein kinase Src (Homo sapiens) (UniProt P12931). The experiment in a line: Inhibition of SRC (unknown origin) transfected in mouse Ba/F3 cells at 5 uM after 24 hrs. It is filed as cell-based. To be noted: BaF3.
Assay [5] deals with T1, Ephrin type-A receptor 8 (Homo sapiens) (UniProt P29322).
T1 sequence (whole entry): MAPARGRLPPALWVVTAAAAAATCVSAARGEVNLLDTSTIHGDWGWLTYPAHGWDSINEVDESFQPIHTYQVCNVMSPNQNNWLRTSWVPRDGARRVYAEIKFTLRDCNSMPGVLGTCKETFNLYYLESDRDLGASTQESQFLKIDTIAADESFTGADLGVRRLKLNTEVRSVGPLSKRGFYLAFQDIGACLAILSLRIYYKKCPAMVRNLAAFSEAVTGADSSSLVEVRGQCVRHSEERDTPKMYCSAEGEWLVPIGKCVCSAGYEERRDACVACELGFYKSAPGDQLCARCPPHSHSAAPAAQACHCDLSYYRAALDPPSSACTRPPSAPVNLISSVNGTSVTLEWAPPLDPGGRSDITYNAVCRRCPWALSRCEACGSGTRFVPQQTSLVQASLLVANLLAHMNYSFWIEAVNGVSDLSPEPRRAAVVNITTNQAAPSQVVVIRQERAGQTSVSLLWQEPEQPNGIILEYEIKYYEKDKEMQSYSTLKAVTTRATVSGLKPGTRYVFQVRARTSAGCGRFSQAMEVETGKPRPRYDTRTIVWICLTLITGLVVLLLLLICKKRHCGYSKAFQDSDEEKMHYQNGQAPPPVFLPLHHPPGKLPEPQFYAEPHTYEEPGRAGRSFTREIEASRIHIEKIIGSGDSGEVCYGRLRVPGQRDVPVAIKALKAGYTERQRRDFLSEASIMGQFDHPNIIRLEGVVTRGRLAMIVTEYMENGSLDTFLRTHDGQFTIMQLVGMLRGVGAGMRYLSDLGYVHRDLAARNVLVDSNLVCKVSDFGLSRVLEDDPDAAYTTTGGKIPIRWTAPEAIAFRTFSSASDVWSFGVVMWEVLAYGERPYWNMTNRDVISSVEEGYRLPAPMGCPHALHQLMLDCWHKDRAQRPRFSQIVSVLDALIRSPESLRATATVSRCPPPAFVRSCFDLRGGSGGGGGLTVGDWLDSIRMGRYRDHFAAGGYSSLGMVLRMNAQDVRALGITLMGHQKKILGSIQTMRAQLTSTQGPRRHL
As to the kind of experiment: Inhibition of EPHA8 (unknown origin) transfected in mouse Ba/F3 cells at 5 uM after 24 hrs. The settings on record: BaF3. It is filed as cell-based. The method in brief: (§1)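 Kinase specificity panel: each Ba/F3 line transformed with one of 24 tyrosine kinases depends on that kinase to grow. Cells were given compound at 1 or 5 µM for 24 h, with DMSO as comparator. Percentage growth was read by ATP-lite luminescence and reported as mean ± SEM.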

Assay [6] deals with BaF3. As to the kind of experiment: Cytotoxicity against mouse BA/F3 cells transfected with FLT3-ITD-F691l at 1 uM after 24 hrs by plate reader analysis. Format: functional, cell-based.
The target in assay [7] is T2, Megakaryocyte-associated tyrosine-protein kinase (Homo sapiens) (UniProt P42679).
T2 sequence (whole entry): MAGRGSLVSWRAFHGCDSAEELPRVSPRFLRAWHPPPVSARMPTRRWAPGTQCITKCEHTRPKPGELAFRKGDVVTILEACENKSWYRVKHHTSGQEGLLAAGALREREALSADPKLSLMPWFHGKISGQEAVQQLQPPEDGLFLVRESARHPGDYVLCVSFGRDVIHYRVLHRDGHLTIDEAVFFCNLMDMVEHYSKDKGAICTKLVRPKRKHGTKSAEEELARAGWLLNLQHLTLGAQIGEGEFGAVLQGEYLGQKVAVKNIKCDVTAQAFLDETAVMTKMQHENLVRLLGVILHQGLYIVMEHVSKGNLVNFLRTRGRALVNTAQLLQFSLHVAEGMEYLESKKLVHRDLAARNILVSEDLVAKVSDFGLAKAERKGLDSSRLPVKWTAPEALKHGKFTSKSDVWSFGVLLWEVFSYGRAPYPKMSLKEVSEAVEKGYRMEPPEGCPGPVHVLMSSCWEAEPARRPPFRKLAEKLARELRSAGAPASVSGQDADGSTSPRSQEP
As to the kind of experiment: Inhibition of MATK1 (unknown origin) transfected in mouse Ba/F3 cells at 5 uM after 24 hrs. It is filed as cell-based. The settings on record: BaF3.

Assay [8] deals with Vascular endothelial growth factor receptor 3 (Homo sapiens) (UniProt P35916). As to the kind of experiment: Inhibition of FLT4 (unknown origin) transfected in mouse Ba/F3 cells at 5 uM after 24 hrs. To be noted: BaF3. It is filed as cell-based. The method in brief: as §1
Sequence of Vascular endothelial growth factor receptor 3 (Homo sapiens) (P35916 whole entry): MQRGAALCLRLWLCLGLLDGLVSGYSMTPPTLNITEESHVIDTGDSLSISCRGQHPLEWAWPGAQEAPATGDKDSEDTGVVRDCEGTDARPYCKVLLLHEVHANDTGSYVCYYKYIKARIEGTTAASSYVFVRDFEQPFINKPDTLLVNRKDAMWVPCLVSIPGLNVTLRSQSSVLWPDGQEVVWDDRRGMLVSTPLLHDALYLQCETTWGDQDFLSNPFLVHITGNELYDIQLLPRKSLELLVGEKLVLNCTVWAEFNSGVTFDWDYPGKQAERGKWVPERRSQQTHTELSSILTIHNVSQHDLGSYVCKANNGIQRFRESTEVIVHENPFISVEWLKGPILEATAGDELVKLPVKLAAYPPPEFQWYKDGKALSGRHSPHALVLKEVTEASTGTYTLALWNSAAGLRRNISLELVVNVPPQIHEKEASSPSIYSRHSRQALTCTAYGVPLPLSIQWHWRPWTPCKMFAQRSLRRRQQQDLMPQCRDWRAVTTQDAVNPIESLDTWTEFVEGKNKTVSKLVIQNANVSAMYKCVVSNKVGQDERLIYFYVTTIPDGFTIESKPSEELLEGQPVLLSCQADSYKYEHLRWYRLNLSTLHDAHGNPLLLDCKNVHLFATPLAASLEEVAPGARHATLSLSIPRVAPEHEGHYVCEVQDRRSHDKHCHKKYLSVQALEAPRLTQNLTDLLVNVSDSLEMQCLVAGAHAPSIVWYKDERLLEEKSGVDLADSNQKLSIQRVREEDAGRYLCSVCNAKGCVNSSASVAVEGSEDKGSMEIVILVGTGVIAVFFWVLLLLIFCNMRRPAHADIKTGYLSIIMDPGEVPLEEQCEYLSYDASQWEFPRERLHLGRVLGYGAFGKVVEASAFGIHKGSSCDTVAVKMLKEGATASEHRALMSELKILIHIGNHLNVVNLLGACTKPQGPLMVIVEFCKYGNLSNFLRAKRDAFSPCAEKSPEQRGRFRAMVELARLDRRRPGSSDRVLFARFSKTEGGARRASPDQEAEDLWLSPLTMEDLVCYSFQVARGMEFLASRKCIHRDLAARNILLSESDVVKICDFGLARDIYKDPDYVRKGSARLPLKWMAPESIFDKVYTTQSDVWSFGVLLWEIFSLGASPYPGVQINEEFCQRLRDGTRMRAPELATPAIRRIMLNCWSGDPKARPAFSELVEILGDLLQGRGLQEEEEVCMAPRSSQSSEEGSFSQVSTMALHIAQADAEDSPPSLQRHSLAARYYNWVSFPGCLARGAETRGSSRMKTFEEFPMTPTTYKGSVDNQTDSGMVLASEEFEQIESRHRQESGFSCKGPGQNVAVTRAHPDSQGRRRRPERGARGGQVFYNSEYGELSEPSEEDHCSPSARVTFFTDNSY
Assay [9] has as its target T3, Tyrosine-protein kinase Mer (Homo sapiens) (UniProt Q12866).
T3 sequence (whole entry): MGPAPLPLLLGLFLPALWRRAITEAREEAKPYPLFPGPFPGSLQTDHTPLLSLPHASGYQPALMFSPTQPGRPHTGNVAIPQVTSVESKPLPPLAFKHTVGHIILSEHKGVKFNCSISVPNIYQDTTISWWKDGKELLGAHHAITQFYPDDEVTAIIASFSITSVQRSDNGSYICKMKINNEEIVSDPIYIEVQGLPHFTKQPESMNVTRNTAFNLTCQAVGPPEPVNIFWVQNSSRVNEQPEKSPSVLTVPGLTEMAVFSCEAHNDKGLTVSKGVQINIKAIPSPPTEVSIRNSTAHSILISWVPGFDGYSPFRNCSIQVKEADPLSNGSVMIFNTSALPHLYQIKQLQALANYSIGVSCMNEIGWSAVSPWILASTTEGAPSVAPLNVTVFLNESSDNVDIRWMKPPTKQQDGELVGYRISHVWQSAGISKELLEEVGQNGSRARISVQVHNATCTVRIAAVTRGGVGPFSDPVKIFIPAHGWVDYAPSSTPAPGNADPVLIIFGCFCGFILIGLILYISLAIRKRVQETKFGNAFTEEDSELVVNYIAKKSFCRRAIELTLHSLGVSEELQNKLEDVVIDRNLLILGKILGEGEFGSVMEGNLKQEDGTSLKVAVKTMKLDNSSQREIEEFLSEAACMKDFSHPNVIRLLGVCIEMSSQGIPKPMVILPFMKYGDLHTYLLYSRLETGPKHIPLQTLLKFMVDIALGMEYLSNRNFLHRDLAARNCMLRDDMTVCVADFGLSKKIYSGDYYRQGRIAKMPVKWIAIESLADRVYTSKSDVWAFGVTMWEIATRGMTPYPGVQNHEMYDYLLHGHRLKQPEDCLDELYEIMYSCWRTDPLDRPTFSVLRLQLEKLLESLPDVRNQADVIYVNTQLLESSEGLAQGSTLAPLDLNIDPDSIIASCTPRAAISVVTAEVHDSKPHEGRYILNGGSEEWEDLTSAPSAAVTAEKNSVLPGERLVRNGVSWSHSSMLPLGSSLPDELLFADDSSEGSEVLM
As to the kind of experiment: Inhibition of MERTK (unknown origin) transfected in mouse Ba/F3 cells at 5 uM after 24 hrs. Format: cell-based. To be noted: BaF3.

The term EC50 denotes the concentration that produces a half-maximal response. Low values mean a more potent agent, high ones a less potent agent.

The source made the active and inactive calls. The rule behind the calls is not given here.

Sequence of Proto-oncogene tyrosine-protein kinase Src (Homo sapiens) (P12931 2-536 limits assumed): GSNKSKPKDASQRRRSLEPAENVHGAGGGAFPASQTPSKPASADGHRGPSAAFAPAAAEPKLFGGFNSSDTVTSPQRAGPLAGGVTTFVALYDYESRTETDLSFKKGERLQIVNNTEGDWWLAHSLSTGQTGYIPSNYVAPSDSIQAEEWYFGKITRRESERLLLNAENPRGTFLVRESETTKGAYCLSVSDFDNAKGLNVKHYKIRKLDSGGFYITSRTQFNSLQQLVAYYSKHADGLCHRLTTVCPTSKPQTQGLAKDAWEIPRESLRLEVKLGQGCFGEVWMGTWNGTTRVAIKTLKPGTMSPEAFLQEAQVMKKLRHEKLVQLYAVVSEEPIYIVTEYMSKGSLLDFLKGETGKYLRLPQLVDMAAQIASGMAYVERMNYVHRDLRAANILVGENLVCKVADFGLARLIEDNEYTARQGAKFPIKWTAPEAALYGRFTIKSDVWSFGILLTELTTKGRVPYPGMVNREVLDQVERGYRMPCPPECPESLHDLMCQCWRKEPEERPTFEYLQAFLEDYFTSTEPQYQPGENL

Regarding `Cc1cccc(C(=O)Nc2cc(-c3ccc(F)cc3)n[nH]2)c1`, the results for the EC50 in assay [1] and in assay [3] were 1.78 µM and 29 µM, respectively. Moreover, the outcome in assay [2] was Active.
As for `Cc1ccc(-c2cc(NC(=O)c3ccc(F)cc3)[nH]n2)cc1`, the EC50 is 2.82 µM in [1] and 28 µM in assay [3]. Further, in assay [2], the outcome was Active.
In the case of `Cc1ccc(-n2cnc3cc(Nc4nnc(C)c5ccccc45)ccc32)cc1`, the EC50 in assay [1] came out at 3.41 µM; in assay [3], 20 µM. Besides, the inhibition entry in assay [4], in assay [5], in assay [7], in assay [8] and in [9] was “inactive” throughout. The result in [6] and in assay [2] was Active.
Turning to `Fc1ccc(-c2n[nH]cc2-c2ccncc2)cc1Cl`, the EC50 in [1] amounted to 2.75 µM; in assay [3] it was 24 µM. Besides, the inhibition result in [4] and in assay [5] was “Active” each time. The inhibition entry in [7], in [8] and in [9] was “inactive” throughout. For the same compound, the outcome in assay [2] was Active.
On to `COc1ccc(C(=O)Nc2cc(-c3ccccc3)[nH]n2)cc1`, for which the EC50 was 0.142 µM in assay [1] and 15 µM in [3]. Moreover, the result in [6] and in [2] was Active.

Values taken from ChEMBL document CHEMBL2390926, “Identification of novel FLT3 kinase inhibitors” (Eur J Med Chem, 2013).
